From paper PMC11865470 (Communications Biology, 2025) come the findings set out here.

The target in experiment [1] is T1, mouse Otop3 (mOtop3) (Mus musculus, UniProt Q80UF9).
T1 sequence (Q80UF9 1-577): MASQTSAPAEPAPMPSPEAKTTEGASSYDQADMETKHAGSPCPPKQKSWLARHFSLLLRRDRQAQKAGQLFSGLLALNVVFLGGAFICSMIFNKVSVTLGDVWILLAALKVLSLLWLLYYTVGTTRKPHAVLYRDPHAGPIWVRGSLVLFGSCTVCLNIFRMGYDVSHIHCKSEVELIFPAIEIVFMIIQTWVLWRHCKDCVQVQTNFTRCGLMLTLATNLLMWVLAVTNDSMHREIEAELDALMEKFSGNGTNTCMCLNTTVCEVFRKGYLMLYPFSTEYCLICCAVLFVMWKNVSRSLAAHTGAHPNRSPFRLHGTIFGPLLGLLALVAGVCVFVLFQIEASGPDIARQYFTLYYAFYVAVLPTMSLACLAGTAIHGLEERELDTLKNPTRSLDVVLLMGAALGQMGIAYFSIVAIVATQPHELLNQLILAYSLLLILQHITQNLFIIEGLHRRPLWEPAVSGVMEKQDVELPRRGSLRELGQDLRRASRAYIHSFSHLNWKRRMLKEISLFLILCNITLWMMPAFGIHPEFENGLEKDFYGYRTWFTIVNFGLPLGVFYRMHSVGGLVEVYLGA
As to the kind of experiment: whole-cell patch-clamp, pH 5.5-evoked currents. In kind it is cell-based. The following applies: 10 μM. The gist of the method:
(§1)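 Channel plasmid (2.5 μg) was co-transfected with EGFP plasmid (0.5 μg) using Lipofectamine 2000 into PAC-knockout HEK293T cells. Whole-cell recording 16–24 h after seeding, with Cs-aspartate pipette solution (pH 7.3). Currents evoked by pH 5.5 bath (160 mM NMDG-Cl, 2 mM CaCl2, 10 mM MES); test compound 10 μM.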

Experiment [2] has as its target CaV1.2 (Mus musculus, UniProt Q01815). As to the kind of experiment: whole-cell patch-clamp, off-target channel, 10 μM compound. The experiment is classed as cell-based. The conditions noted are these: for sensitivity of channel to compound: vs 0.1% DMSO. The gist of the method:
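CaV channels in transfected HEK293T cells, whole-cell. Pipette (mM): 120 CsMeSO3, 2 Mg-ATP, 11 EGTA, 10 HEPES, pH 7.4. Bath (mM): 138 NaCl, 5.6 KCl, 2.6 CaCl2, 20 TEA-Cl, 5 glucose, 5 HEPES, pH 7.4. 0.1% DMSO bath applied before 10 μM test compound. Inhibition ratios compared by unpaired t-test, n = 5.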

The target of experiment [3] is T2, mouse Otop2 (mOtop2) (Mus musculus, UniProt Q80SX5).
T2 sequence (Q80SX5 1-563): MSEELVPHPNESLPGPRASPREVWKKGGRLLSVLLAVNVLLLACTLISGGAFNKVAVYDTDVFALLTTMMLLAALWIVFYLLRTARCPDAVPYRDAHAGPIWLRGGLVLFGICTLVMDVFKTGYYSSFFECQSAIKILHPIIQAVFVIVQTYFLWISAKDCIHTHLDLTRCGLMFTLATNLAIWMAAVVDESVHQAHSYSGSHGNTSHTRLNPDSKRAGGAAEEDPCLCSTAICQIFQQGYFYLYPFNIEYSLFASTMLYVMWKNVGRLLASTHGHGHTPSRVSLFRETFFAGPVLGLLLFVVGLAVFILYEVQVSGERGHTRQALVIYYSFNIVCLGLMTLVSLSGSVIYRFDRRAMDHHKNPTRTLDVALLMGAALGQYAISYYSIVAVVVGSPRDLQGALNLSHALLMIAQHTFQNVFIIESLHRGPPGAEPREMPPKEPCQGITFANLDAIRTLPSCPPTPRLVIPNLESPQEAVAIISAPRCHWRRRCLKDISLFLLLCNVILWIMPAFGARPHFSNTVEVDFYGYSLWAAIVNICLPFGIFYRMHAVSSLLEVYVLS
Description: whole-cell patch-clamp, pH 5.5-evoked currents. The experiment is classed as cell-based. The conditions noted are these: 10 μM. The gist of the method:
as §1

The subject of experiment [4] is KV7.1. As to the kind of experiment: whole-cell patch-clamp, off-target channel, 10 μM compound. In kind it is cell-based, Homo sapiens. The following applies: for sensitivity of channel to compound: vs 0.1% DMSO. The gist of the method: (§2)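 KV channels in transiently transfected HEK293T cells, whole-cell. Pipette (mM): 140 KCl, 2.5 MgCl2, 11 EGTA, 10 HEPES, pH 7.4. Bath (mM): 145 NaCl, 2.8 KCl, 2 CaCl2, 1 MgCl2, 10 glucose, 10 HEPES, pH 7.4. 0.1% DMSO bath applied, then 10 μM test compound. DMSO vs compound inhibition ratio compared by unpaired t-test, n = 5.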

The target in experiment [5] is T3, HV1 (Homo sapiens, UniProt Q96D96).
T3 sequence (Q96D96 1-273): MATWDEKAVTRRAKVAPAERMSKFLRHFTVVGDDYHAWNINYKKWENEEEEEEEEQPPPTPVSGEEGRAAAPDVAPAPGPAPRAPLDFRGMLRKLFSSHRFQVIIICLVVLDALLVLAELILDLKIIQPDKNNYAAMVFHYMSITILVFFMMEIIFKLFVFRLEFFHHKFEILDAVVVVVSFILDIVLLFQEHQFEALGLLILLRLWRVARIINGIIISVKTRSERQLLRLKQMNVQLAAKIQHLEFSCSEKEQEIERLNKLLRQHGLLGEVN
Description: whole-cell patch-clamp, off-target channel, 10 μM compound. In kind it is cell-based. The following applies: vs 0.1% DMSO. In a few lines: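 HV1 in transfected HEK293T cells, whole-cell. Pipette (mM): 120 CsCl, 100 MES, pH 5.5. Bath (mM): 150 NaCl, 5 KCl, 1 MgCl2, 2 CaCl2, 10 glucose, 100 HEPES, pH 7.2. Bath with 0.1% DMSO applied before 10 μM test compound. Inhibition ratios compared by unpaired t-test, n = 5.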

Experiment [6] deals with T4, KV3.4 (Homo sapiens, UniProt Q03721).
T4 sequence (Q03721 1-635): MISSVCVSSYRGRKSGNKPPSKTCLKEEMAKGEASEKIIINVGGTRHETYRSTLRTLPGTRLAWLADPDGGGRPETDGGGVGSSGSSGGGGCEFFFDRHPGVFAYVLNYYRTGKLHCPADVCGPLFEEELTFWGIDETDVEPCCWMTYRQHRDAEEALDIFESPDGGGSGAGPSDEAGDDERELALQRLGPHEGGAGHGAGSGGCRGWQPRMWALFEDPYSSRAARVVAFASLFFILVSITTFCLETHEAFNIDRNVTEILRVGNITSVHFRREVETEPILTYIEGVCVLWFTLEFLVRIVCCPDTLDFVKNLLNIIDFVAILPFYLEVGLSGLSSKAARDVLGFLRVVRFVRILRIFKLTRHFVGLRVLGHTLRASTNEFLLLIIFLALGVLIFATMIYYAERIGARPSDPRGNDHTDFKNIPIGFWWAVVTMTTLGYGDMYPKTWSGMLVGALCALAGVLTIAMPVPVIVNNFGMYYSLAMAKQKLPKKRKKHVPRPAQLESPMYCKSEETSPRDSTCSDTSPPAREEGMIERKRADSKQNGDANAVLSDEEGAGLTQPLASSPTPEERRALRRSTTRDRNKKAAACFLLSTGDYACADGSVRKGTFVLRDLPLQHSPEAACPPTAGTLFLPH
Description: whole-cell patch-clamp, off-target channel, 10 μM compound. The experiment is classed as cell-based. The following applies: vs 0.1% DMSO. The gist of the method: as §2

Structures are written as SMILES.

Chain of CaV1.2 (Q01815 whole entry): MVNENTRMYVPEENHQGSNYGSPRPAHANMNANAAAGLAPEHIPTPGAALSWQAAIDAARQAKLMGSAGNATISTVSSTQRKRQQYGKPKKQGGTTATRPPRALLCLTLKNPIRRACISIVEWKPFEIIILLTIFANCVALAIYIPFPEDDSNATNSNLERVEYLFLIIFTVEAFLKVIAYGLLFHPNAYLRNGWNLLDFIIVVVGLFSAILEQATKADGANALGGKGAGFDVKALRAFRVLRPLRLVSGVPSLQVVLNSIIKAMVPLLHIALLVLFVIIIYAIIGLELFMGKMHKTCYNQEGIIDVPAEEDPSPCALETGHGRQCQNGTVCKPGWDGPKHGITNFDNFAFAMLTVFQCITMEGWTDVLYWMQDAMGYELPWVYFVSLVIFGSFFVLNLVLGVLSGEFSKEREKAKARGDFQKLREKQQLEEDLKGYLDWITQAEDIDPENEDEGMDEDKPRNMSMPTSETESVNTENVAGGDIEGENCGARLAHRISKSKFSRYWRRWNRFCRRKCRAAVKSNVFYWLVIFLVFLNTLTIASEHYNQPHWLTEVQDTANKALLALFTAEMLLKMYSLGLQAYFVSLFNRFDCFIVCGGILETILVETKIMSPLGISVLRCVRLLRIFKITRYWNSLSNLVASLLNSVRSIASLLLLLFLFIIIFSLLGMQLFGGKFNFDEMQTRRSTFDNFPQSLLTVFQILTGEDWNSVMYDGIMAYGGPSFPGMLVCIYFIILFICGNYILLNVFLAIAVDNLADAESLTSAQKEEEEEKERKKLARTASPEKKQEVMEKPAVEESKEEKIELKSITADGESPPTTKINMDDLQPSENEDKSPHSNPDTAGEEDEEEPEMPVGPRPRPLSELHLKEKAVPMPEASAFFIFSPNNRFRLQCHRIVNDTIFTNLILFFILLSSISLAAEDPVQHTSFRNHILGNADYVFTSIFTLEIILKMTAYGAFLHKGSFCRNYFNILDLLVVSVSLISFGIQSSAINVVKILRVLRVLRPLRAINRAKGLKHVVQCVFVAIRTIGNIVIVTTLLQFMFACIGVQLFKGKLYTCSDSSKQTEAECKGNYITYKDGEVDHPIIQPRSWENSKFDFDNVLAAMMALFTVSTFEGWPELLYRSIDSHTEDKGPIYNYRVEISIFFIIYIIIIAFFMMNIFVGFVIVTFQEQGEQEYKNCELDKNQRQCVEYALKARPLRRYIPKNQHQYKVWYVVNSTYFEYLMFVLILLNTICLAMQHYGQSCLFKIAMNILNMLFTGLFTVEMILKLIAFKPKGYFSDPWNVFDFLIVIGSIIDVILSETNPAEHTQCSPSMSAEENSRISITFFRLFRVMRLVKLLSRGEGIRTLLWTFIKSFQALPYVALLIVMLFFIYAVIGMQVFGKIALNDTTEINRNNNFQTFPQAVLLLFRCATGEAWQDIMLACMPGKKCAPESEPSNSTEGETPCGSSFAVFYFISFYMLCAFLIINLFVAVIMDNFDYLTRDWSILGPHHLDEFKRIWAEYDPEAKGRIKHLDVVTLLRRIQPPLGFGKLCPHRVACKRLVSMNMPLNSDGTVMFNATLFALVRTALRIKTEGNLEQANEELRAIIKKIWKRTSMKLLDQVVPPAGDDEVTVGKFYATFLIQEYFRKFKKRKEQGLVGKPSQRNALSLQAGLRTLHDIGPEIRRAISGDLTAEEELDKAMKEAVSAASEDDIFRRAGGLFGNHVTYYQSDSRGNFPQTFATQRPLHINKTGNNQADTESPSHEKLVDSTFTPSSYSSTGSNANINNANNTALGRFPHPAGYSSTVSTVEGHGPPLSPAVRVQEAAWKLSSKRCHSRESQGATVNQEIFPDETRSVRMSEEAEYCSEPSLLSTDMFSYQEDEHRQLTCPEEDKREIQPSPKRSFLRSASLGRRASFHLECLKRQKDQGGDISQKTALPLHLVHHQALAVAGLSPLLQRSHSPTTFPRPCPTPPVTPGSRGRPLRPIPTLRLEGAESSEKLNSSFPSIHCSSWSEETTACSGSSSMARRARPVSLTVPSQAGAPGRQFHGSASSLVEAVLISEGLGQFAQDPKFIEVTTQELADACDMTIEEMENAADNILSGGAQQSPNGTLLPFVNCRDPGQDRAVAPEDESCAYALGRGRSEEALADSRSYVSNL

Regarding `CC(C)c1noc2ncc(C(=O)c3ccccc3O)cc12` [HIMOP, (2-hydroxyphenyl)-(3-propan-2-yl-5-isoxazolo[5,4-b]pyridinyl)methanone], in experiment [1], the “effect on pH 5.5-evoked mOtop3 currents” value is recorded as “did not affect”. Besides, the inhibition ratio in experiment [2] is 15.6%; in experiment [4], 16.4%. Besides, the “effect on pH 5.5-evoked mOtop2 currents” value in experiment [3] is recorded as “did not affect”. In addition, the “sensitivity of channel to compound” value in experiment [5] and in experiment [6] was “completely resistant” each time.
With `Cc1ccc(C(=O)Nc2ccc3ccccc3c2)o1` [MFaN, 5-methyl-N-2-naphthyl-2-furamide], the “effect on pH 5.5-evoked mOtop3 currents” value in experiment [1] was “did not affect”. The “sensitivity of channel to compound” value in experiment [2], in experiment [4], in experiment [5] and in experiment [6] was “completely resistant” each time. Moreover, in experiment [3], the “effect on pH 5.5-evoked mOtop2 currents” value is reported as “did not affect”.
`Cc1cc(NC(=O)c2ccc(Br)o2)ccc1NC(=O)c1ccco1` [B2FAMP, 5-Bromo-N-[4-(2-furoylamino)-3-methylphenyl]-2-furamide]: the “effect on pH 5.5-evoked mOtop3 currents” value in experiment [1] is “did not affect”. Moreover, the “sensitivity of channel to compound” value in experiment [2], in experiment [4], in experiment [5] and in experiment [6] was “completely resistant” each time. The “effect on pH 5.5-evoked mOtop2 currents” value in experiment [3] was “did not affect”.
